The record followed here is ChEMBL document CHEMBL5696442, “Discovery of type II inhibitors of TGFβ-activated kinase 1 (TAK1) and mitogen-activated protein kinase kinase kinase kinase 2 (MAP4K2)” (J Med Chem, 2015).

Each structure is given as a SMILES string. The source made the active and inactive calls. The calls are words filed in the database; no cut-off is given here.

The target of assay [1] is Serine/threonine-protein kinase RIO3 (Homo sapiens) (UniProt O14730). The assay is described as follows: Inhibition of RIOK3 (unknown origin) at 1 uM by Ambit Kinomescan binding assay relative to control.
For assay [2], the target named is Ribosomal protein S6 kinase alpha-2 (Homo sapiens) (UniProt Q15349). The assay is described as follows: Inhibition of N-terminal RSK3 kinase domain 1 (unknown origin) at 1 uM by Ambit Kinomescan binding assay relative to control. Put shortly: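 In vitro ATP-site competition binding assay against a panel of over 420 kinases (KinomeScan), with compound tested at 10 or 1 μM.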

Assay [3] concerns the target Ribosomal protein S6 kinase alpha-6 (Homo sapiens) (UniProt Q9UK32). Put plainly: Inhibition of C-terminal RSK4 kinase domain 2 (unknown origin) at 1 uM by Ambit Kinomescan binding assay relative to control.
In assay [4] the target is 5'-AMP-activated protein kinase catalytic subunit alpha-1 (Homo sapiens) (UniProt Q13131). The assay is described as follows: Inhibition of AMPKa1 Lys2 labeling site in human A-375 cells at 0.05 uM by KiNativ Profiling analysis relative to control. It is filed as cell-based.
Assay [5] deals with Serine/threonine-protein kinase 38 (Homo sapiens) (UniProt Q15208). Put plainly: Inhibition of NDR1 Lys1 labeling site in human A-375 cells at 0.05 uM by KiNativ Profiling analysis relative to control. Type of assay: cell-based.
Assay [6] has as its target Glycogen synthase kinase-3 alpha (Homo sapiens) (UniProt P49840). The assay is described as follows: Inhibition of GSK3A (unknown origin) at 1 uM by Ambit Kinomescan binding assay relative to control; values are per cent of control.
Assay [7] deals with Proto-oncogene tyrosine-protein kinase receptor Ret (Homo sapiens), P07949 [M918T]. Put plainly: Inhibition of RET M918T mutant (unknown origin) at 1 uM by Ambit Kinomescan binding assay relative to control; values are per cent of control.
Assay [8] concerns the target Bone morphogenetic protein receptor type-1B (Homo sapiens) (UniProt O00238). The assay is described as follows: Inhibition of BMPR1B (unknown origin) at 10 uM by Ambit Kinomescan binding assay.
Assay [9] has as its target Tyrosine-protein kinase FRK (Homo sapiens) (UniProt P42685). Put plainly: Inhibition of FRK (unknown origin) at 10 uM by Ambit Kinomescan binding assay relative to control.
Assay [10] has as its target Mitogen-activated protein kinase 9 (Homo sapiens, UniProt P45984). The assay is described as follows: Inhibition of JNK2 (unknown origin) at 10 uM by Ambit Kinomescan binding assay relative to control.
The target in assay [11] is Dual specificity mitogen-activated protein kinase kinase 2 (Homo sapiens) (UniProt P36507). The assay is described as follows: Inhibition of MEK2 (unknown origin) at 10 uM by Ambit Kinomescan binding assay.
For assay [12], the target named is Ribosomal protein S6 kinase alpha-1 (Homo sapiens) (UniProt Q15418). The assay is described as follows: Inhibition of RSK1 domain1 Lys1 labeling site in human A-375 cells at 5 uM by KiNativ Profiling analysis relative to control. It is filed as cell-based.
Assay [13] addresses Mitogen-activated protein kinase 3 (Homo sapiens) (UniProt P27361). The assay is described as follows: Inhibition of Erk1 Lys2 labeling site harbouring DLKPSNLLINTTCDLK in human A-375 cells at 0.05 uM by KiNativ Profiling analysis relative to control. Type of assay: cell-based.
Assay [14] deals with Tyrosine-protein kinase JAK1 (Homo sapiens) (UniProt P23458). Put plainly: Inhibition of JAK1 Domain 2 ACT labeling site in human Huh-7 cells at 10 uM by KiNativ Profiling analysis relative to control. Type of assay: cell-based.
For assay [15], the target named is Mitogen-activated protein kinase 14 (Homo sapiens, UniProt Q16539). Put plainly: Inhibition of p38a in human Huh-7 cells at 10 uM by KiNativ Profiling analysis relative to control. It is filed as cell-based.
The target of assay [16] is Discoidin domain-containing receptor 2 (Homo sapiens) (UniProt Q16832). The assay is described as follows: Inhibition of DDR2 (unknown origin) at 10 uM by Ambit Kinomescan binding assay relative to control; values are per cent of control.
In assay [17] the target is Aurora kinase B (Homo sapiens) (UniProt Q96GD4). The assay is described as follows: Inhibition of AurB ATP labeling site in human Huh-7 cell lysate at 1 uM by KiNativ Profiling analysis relative to control. Type of assay: subcellular.
In assay [18] the target is T1, Aurora kinase C (Homo sapiens) (UniProt Q9UQB9).
T1 sequence (whole entry): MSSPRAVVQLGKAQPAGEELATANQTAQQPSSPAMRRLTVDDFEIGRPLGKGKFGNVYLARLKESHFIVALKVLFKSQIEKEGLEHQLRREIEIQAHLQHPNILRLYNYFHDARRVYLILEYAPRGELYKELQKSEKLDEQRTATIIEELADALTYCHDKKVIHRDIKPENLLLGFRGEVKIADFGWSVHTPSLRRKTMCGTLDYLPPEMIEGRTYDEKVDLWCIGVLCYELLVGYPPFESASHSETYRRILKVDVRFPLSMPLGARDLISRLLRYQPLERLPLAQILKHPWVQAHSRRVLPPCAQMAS
Put plainly: Inhibition of AurC ATP labeling site in human Huh-7 cell lysate at 1 uM by KiNativ Profiling analysis relative to control. Type of assay: subcellular.

In assay [19] the target is T2, Serine/threonine-protein kinase ULK3 (Homo sapiens) (UniProt Q6PHR2).
T2 sequence (whole entry): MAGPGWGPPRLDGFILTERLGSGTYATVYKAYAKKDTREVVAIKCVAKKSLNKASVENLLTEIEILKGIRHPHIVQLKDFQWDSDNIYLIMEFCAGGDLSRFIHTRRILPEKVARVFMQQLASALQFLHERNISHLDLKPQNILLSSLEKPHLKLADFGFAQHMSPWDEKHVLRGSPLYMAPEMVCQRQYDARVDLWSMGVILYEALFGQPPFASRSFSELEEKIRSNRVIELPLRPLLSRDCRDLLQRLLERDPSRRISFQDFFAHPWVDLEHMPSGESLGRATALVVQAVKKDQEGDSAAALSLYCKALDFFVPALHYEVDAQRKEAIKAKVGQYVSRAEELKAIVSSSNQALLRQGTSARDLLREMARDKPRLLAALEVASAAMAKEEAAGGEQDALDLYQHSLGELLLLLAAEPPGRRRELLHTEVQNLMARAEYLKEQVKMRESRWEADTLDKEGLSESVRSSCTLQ
Put plainly: Inhibition of ULK3 Lys1 labeling site in human Huh-7 cell lysate at 1 uM by KiNativ Profiling analysis relative to control. Type of assay: subcellular.

Assay [20] concerns the target Calcium/calmodulin-dependent protein kinase type II subunit delta (Homo sapiens) (UniProt Q13557). Put plainly: Inhibition of CaMK2d Lys1 labeling site harbouring IPTGQEYAAKIINTKK in human Huh-7 cells at 1 uM by KiNativ Profiling analysis relative to control. Type of assay: cell-based.
The target of assay [21] is Cyclin-dependent kinase 11B (Homo sapiens) (UniProt P21127). Put plainly: Inhibition of CDK11 Lys2 labeling site in human Huh-7 cells at 1 uM by KiNativ Profiling analysis relative to control. Type of assay: cell-based.
Assay [22] concerns the target DNA-PK/Ku70/Ku85 (Homo sapiens) (UniProt P78527+P12956+P13010). The assay is described as follows: Inhibition of DNAPK ATP labeling site harbouring KGGSWIQEINVAEK in human Huh-7 cells at 1 uM by KiNativ Profiling analysis relative to control. Type of assay: cell-based.

Sequence of Proto-oncogene tyrosine-protein kinase receptor Ret (Homo sapiens), P07949 [M918T] (P07949 whole entry M918T): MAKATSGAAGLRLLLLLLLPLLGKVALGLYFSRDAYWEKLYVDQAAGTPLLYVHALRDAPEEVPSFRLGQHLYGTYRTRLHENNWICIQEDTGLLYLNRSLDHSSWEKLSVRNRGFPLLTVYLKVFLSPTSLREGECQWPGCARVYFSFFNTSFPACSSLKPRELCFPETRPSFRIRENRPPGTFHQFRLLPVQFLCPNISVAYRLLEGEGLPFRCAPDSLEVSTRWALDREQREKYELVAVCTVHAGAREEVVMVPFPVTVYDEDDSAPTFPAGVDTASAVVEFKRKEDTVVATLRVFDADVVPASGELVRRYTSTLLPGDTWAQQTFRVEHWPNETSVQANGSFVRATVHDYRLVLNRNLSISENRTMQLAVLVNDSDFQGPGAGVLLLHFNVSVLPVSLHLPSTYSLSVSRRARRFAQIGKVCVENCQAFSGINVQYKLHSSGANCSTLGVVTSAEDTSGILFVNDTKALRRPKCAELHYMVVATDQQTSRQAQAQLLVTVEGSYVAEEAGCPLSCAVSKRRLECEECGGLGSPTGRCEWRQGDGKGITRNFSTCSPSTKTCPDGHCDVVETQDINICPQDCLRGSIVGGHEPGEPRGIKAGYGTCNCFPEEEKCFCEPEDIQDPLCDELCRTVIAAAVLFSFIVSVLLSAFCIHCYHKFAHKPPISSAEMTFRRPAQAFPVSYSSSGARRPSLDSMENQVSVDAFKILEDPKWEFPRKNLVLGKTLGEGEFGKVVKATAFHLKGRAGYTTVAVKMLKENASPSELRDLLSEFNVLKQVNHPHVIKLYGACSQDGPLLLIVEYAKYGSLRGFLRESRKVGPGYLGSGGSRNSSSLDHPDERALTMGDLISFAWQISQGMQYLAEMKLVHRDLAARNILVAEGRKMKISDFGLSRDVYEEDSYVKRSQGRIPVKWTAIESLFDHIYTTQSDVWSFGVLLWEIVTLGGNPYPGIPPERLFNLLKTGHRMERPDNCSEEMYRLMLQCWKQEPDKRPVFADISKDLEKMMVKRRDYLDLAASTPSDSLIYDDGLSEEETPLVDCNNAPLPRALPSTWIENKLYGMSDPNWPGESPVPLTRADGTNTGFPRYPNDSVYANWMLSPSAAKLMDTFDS
Sequence of Serine/threonine-protein kinase RIO3 (Homo sapiens) (O14730 whole entry, the tested form may be a part): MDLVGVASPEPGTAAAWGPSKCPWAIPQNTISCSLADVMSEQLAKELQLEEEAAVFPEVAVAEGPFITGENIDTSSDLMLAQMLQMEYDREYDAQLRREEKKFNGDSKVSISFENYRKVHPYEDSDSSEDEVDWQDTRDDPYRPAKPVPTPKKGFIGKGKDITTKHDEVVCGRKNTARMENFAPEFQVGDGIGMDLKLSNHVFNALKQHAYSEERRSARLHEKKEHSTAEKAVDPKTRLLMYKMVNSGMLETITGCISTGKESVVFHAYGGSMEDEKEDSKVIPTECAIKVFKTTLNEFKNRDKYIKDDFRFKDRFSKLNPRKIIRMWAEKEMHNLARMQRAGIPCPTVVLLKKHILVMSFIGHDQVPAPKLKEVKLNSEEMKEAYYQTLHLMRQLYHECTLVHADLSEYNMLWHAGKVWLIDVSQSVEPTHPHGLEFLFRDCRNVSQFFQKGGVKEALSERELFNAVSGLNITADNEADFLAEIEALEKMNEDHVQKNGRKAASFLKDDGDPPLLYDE
Sequence of Mitogen-activated protein kinase 3 (Homo sapiens) (P27361 whole entry, the tested form may be a part): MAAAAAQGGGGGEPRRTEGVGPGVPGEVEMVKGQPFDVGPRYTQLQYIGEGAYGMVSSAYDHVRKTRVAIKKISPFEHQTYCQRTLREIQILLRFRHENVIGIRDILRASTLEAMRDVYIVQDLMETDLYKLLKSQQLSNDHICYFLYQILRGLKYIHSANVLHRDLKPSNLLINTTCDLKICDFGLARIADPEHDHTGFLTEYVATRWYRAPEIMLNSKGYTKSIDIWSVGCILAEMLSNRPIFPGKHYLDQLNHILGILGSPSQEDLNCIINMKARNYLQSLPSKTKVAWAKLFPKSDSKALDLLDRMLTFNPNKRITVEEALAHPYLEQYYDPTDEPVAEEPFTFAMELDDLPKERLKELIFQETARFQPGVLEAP
Sequence of Tyrosine-protein kinase FRK (Homo sapiens) (P42685 whole entry): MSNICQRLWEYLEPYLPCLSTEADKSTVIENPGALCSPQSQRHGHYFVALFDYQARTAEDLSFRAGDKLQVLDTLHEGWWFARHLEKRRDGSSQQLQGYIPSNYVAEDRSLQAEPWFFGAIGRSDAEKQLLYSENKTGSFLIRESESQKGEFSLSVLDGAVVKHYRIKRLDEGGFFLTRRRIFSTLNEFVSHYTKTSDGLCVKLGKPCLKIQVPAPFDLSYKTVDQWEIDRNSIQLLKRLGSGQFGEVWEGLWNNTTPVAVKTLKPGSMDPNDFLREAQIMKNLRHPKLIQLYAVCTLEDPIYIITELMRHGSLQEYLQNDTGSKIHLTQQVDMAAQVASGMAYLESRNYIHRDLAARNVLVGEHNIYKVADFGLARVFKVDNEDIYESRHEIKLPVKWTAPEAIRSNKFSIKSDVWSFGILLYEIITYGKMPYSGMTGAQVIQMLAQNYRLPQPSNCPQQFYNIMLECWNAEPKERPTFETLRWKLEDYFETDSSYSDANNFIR
Sequence of Mitogen-activated protein kinase 14 (Q16539 whole entry, the tested form may be a part): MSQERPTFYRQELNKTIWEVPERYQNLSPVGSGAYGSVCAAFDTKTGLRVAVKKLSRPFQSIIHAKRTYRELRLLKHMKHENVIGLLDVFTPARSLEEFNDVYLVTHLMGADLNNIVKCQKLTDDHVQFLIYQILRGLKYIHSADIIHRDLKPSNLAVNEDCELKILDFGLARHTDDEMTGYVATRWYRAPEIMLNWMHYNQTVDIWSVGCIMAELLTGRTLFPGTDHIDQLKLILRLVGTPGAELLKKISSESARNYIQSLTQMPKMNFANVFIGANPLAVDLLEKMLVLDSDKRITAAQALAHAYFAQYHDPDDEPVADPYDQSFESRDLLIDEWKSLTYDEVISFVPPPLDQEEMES
Sequence of Calcium/calmodulin-dependent protein kinase type II subunit delta (Homo sapiens) (Q13557 whole entry): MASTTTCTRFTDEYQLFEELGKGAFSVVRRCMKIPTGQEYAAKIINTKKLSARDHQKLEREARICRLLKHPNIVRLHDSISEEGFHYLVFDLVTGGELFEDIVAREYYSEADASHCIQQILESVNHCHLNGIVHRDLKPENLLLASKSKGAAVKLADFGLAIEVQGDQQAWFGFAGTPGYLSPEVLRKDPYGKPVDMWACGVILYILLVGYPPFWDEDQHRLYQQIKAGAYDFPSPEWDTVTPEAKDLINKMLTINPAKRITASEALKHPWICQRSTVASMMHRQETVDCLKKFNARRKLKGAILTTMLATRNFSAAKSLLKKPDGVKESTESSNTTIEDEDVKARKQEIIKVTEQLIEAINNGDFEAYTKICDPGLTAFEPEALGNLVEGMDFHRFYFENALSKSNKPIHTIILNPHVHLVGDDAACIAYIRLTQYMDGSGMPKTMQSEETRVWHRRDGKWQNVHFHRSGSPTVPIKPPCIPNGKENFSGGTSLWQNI
Sequence of Serine/threonine-protein kinase 38 (Homo sapiens) (Q15208 2-465 limits assumed): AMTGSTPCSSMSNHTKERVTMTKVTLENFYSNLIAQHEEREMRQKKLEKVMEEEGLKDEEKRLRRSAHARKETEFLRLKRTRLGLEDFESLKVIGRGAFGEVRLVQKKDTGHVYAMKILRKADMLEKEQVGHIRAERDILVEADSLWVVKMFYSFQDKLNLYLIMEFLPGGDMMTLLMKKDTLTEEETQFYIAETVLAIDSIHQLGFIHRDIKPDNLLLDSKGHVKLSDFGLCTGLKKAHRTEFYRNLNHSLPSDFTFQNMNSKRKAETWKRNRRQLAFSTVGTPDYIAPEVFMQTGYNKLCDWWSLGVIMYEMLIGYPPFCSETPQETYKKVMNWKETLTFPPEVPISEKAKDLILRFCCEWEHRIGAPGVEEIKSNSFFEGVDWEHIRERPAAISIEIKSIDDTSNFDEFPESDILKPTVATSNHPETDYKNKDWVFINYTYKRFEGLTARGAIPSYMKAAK
Sequence of Cyclin-dependent kinase 11B (Homo sapiens) (P21127 whole entry): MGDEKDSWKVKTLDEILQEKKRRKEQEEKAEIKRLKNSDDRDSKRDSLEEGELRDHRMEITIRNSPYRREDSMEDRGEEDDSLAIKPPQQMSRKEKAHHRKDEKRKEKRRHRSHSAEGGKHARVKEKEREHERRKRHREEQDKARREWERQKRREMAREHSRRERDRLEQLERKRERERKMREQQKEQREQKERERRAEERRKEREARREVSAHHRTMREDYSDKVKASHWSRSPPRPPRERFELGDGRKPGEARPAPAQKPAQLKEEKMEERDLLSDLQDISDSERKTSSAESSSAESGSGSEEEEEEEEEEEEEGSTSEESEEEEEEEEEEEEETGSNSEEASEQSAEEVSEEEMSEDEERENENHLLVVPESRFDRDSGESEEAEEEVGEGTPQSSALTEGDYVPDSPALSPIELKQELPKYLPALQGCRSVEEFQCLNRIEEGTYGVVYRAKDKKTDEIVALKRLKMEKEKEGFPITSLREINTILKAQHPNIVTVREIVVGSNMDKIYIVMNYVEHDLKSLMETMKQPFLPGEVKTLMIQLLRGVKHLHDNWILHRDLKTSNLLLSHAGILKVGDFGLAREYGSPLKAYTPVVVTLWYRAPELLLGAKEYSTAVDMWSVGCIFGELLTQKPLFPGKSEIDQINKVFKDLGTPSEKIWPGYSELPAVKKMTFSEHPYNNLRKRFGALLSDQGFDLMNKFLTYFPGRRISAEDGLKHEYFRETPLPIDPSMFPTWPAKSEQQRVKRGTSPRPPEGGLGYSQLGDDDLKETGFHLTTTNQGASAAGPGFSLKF
Sequence of Aurora kinase B (Homo sapiens) (Q96GD4 whole entry): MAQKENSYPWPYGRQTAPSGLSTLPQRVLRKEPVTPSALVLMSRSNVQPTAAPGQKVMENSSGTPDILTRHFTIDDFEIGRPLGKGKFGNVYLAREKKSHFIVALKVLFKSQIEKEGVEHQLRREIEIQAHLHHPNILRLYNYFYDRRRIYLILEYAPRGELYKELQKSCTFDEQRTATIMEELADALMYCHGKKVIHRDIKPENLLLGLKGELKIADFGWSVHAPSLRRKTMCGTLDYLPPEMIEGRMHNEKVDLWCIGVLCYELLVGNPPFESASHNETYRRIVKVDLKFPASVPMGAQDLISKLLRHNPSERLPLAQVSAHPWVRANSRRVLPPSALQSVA

`CCN1CCN(Cc2ccc(NC(=O)c3ccc(C)c(/C=C/c4cnc5[nH]ccc5c4OC)c3)cc2C(F)(F)F)CC1`: the inhibition is 27% in assay [1]; 68% in assay [2]; 50% in [3]; 7.3% in [4]; 3.2% in [5]. In assay [6], the residual activity came out at 100%. The same molecule gave a % of control in assay [7] of 0.05%.
With `CCN1CCN(Cc2ccc(NC(=O)c3ccc(C)c(Oc4ccnc5[nH]ccc45)c3)cc2C(F)(F)F)CC1`, the inhibition entry in [8] and in assay [11] was “inactive” throughout. In addition, the inhibition in assay [9] was 0.7%; in [10] it was 0%; in [12], -8.6%; in [13], 0.9%; in assay [14], 41.1%; in assay [15], 98.5%. In addition, in assay [16], the percent of control was determined as 5.1%.
In the case of `CNc1cc(Oc2cc(C(=O)Nc3cc(N4CCN(C)CC4)cc(C(F)(F)F)c3)ccc2C)ncn1`, the inhibition in [17] is 2.5%; in [18], 2.5%; in assay [19] it was -5.1%; in assay [20], 11.6%; in assay [21], 25.8%; in assay [22] it was 71.1%.

Broadly, the inhibition is the change of the read-out against control, counted positive when it falls. The residual activity is the share of the control activity or signal that is left under treatment.
